Measured values from ChEMBL document CHEMBL1136910, “Acetoxybenzhydrols as highly active and stable analogues of 1'S-1'-acetoxychavicol, a potent antiallergic principal from Alpinia galanga” (Bioorg Med Chem Lett, 2009).
Counter-ions that a name gives are not always drawn.

What was measured:
Format in all cases: functional, cell-based
RBL-2H3 [1] = experiment: Antiallergic activity against antigen-IgE-mediated degranulation in rat RBL2H3 cells assessed as inhibition of DNP-BSA-induced beta-hexosaminidase release preincubated for 10 mins before DNP-BSA challenge measured after 10 mins
Procedure, shortened: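 Test sample was added to each RBL-2H3 well 10 min before DNP-BSA challenge. β-Hexosaminidase released into the medium was determined 10 min after challenge.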

RBL-2H3 [2] = experiment: Antiallergic activity against antigen-IgE-mediated degranulation in rat RBL2H3 cells assessed as inhibition of DNP-BSA-induced IL4 release preincubated for 10 mins before DNP-BSA challenge measured after 4 hrs
Procedure, shortened: (§1)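 Test sample was added to each RBL-2H3 well 10 min before DNP-BSA challenge. TNF-α and IL-4 released into the medium were measured 4 h after challenge.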

RBL-2H3 [3] = experiment: Antiallergic activity against antigen-IgE-mediated degranulation in rat RBL2H3 cells assessed as inhibition of DNP-BSA-induced TNFalpha release preincubated for 10 mins before DNP-BSA challenge measured after 4 hrs; procedure, shortened: as §1

Compound | IC50 (RBL-2H3 [1]) [µM] | IC50 (RBL-2H3 [2]) [µM] | IC50 (RBL-2H3 [3]) [µM]
C=CC(=O)Oc1ccc(C(OC(=O)C=C)c2ccccc2)cc1 (stereo unspecified) | 28 | – | –
CC(=O)Oc1ccc(C(O)c2ccccc2)cc1 (stereo unspecified) | > 100 | – | –
COC(=O)OC(c1ccccc1)c1ccc(OC(C)=O)cc1 (stereo unspecified) | 6.5 | 12 | 11
CCC(=O)Oc1ccc(C(OC(=O)CC)c2ccccc2)cc1 (stereo unspecified) | 38 | – | –
O=COc1ccc(C(OC=O)c2ccccc2)cc1 (stereo unspecified) | > 100 | – | –
CC(=O)Oc1ccc(C(OC(=O)C(C)C)c2ccccc2)cc1 (stereo unspecified) | 27 | – | –
CC(=O)Oc1ccc(C(OC(C)=O)c2ccccc2)cc1 (stereo unspecified) | 14 | – | –
CN1CCC(=C2c3ccccc3CC(=O)c3sccc32)CC1 [KETOTIFEN FUMARATE] | 158 | – | –
CC(=O)Oc1ccc(C(OC(=O)c2ccccc2)c2ccccc2)cc1 (stereo unspecified) | 17 | 23 | 28
CC(=O)Oc1ccc(C(OC(=O)C(C)(C)C)c2ccccc2)cc1 (stereo unspecified) | 36 | – | –
COC(=O)Oc1ccc(C(OC(=O)OC)c2ccccc2)cc1 (stereo unspecified) | 18 | – | –
CC(C)C(=O)Oc1ccc(C(OC(=O)C(C)C)c2ccccc2)cc1 (stereo unspecified) | > 100 | – | –
